Shown are actives, neighbours in structure and some others; about 1.9% of the full set was active somewhere.
RanGTP-Imp inh: disruptors of Ran-importin-beta complex formation – biochemical, FRET, CFP-Ran, YFP-importin-beta, homogeneous, primary screen. cell-free CFP-Ran/YFP-importin-beta FRET ratio. inhibition, % (concentration not given with the values). 300,000 compounds, 1.1% hits;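 active means more than half of the replicate wells show a fall in the fluorescence ratio signal beyond about 16%, limit read from the data, passing the limit was not always enough; inconclusive means exactly half of the replicate wells pass the set limit; inactive means fewer than half of replicates pass the limit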;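 further: 0% = DMSO wells and 100% = Ran loaded with GDP instead of GTP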
Runt-SMMHC FRET: inhibitors of human RUNX1 Runt domain binding to CBFb-SMMHC; Q01196+Q13951; Cerulean-Runt/Venus-CBFb-SMMHC FRET ratio 530/480, 1 h; inhibition, % at 20 µM; 220,000 compounds, 0.74% hits;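 active means mean inhibition across duplicate retests at 20 µM reaching about 50%, limit read from the data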;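 further: 0% = DMSO wells and 100% = wells with excess untagged CBFb-SMMHC; inhibitors lower the FRET ratio by blocking Runt binding to CBFb-SMMHC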
Hck Nef HTS: human Hck-Nef kinase inhibition; inhibition, % at 20 µM; 220,000 compounds, 0.68% hits; AID 463187; Recombinant Hck-YEEI plus Nef, Z-Lyte FRET kinase assay; P08631;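 active means Hck-Nef kinase inhibition above about 50%, limit read from the data; inactive means inhibition below that limit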;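 further: 0% = DMSO with Hck plus Nef and 100% = Hck alone without Nef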
Target sequence (P08631 whole entry, looked up): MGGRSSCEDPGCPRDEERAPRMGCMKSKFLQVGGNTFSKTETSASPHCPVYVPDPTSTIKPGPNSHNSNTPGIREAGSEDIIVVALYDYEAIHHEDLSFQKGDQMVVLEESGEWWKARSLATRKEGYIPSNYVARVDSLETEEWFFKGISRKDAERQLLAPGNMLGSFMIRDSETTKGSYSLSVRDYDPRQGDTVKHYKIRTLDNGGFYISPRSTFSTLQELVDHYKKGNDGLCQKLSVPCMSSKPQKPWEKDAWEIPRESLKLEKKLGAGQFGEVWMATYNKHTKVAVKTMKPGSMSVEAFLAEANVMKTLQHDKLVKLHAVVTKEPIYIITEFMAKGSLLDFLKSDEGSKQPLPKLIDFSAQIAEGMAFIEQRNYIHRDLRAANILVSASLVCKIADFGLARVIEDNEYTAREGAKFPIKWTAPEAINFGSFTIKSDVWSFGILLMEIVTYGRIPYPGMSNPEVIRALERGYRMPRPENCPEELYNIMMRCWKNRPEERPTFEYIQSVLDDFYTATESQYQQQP
Runt-CBFb FRET: inhibitors of human RUNX1 Runt domain binding to CBFb | Cerulean-Runt/Venus-CBFb FRET ratio 530/480, 1 h | inhibition, % at 20 µM | 220,000 compounds, 0.46% hits | AID 1496;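 active means inhibition over about 50% at 20 µM in the single-dose screen, limit read from the data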;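 further: 0% = DMSO wells and 100% = excess unlabeled CBFb competitor control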
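Assay system: Cerulean-Runt domain / Medium: Tris 50 mM pH 7.5, KCl, K2SO4, 0.01% BSA / Timing: protein complex preformed 1 h, compound exposure 1 h, room temperature, dark / Measured by: FRET, excitation 422 nm, emission at 530 and 480 nm / Evaluation: loss of energy transfer signal / Control set: 5 µM unlabeled CBFb as full-inhibition high control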
Active calls of the source: *; u = inconclusive; x = no result shown.

SMILES | RanGTP-Imp inh | Runt-SMMHC FRET | Hck Nef HTS | Runt-CBFb FRET
CCn1c(O)c(/C=N/n2cnnc2)sc1=S | 1 | 3 | -2 | 20
Cc1ccc(S(=O)(=O)c2cc3c(=O)n4cccc(C)c4nc3n(CC3CCCO3)c2=N)cc1C (stereo unspecified) | 137* | 88* | 21 | 66*
CC(C)c1nc(SCC(=O)Nc2ccc3c(c2)OCO3)n[nH]1 | 2 | -3 | -2 | 2
CCCCn1c(-c2cccs2)nc2nc3ccccc3nc21 | 3 | 158* | 20 | 19
Cc1ccc2nc(CSc3nc(C)cc(C)c3C#N)[nH]c2c1 | 29* | 7 | 0 | 2
COC(=O)C1=C(C)NC2=C(C(=O)CC(C)(C)C2)C1c1cccc(C)n1 (stereo unspecified) | 9 | 87* | 22 | 35
CSCC(C)N1CCC(n2nccc2NC(=O)c2ccc3c(c2)OCO3)CC1 (stereo unspecified) | 11 | x | x | x
O=C(O)CCC(=O)c1ccc2ccc3cccc4ccc1c2c34 | 5 | 69* | 12 | 28
Cc1cccc(N=c2oc3cc(O)ccc3cc2C(N)=O)c1 | -2 | 79* | 153* | 10
Nn1c(SCC(=O)Nc2ccc(OC(F)F)cc2)nnc(Cc2ccccc2)c1=O | 0 | x | x | x
Cc1ccc2nc3c(cc(C#N)c(=O)n3CCN3CCOCC3)c(=O)n2c1 | x | 63* | x | 146*
O=C(NC(=S)Nc1cccc(S(=O)(=O)NC2=NCCC2)c1)c1cc(-c2ccco2)nc2ccccc12 | -2 | -6 | 27 | -9
CCOC(=O)c1ccc(Nc2nc(C(=O)OCC)nc3ccccc23)cc1 | 2 | -14 | 1 | -1
CCCCSc1nnc([C@@H](NC(=O)OC(C)(C)C)C(C)C)o1 | -4 | 3 | 1 | -2
CC1(C)CC(=O)C=C(Nc2ccc3c(c2)OCCO3)C1 | 26* | -3 | 3 | -3
NNc1nc(-c2ccccc2)c2cc(Br)ccc2n1 | -4 | x | x | x
O=C(Nc1ccnn1C1CCN(Cc2ccccc2)CC1)C1CCCC1 | -1 | x | x | x
O=C(O)COc1ccc(Br)cc1/C=N\Nc1ccccn1 | 2 | x | x | x
NC(=Nc1ccc(Br)cc1)c1ccccc1 | 4 | x | x | x
CCN(C(=O)c1ccco1)C1C2CC3CC(C2)CC1C3 (stereo unspecified) | 5 | x | x | x
CCc1ccc(CN2CCC(Oc3ccc(C(=O)N4CCCC4)cc3)CC2)cc1 | 4 | x | x | x
COc1ccc(Cn2c(O)c(/C=N/NC(=O)c3cccnc3)c3ccccc3c2=O)cc1 | 10 | 86* | -12 | 21
O=C(CCN1C(=O)/C(=C/c2ccc(Cl)cc2)SC1=S)Nc1cccc(C(=O)O)c1 | 1 | x | x | x
O=C(Nc1nc2c(s1)CN(Cc1ccccc1)CC2)C1CCC1 | 2 | 130* | 29 | 42
CCNc1nc(SCC(N)=O)nc2sc3c(c12)CCN(C)C3 | 48* | x | x | x
SMILES | RanGTP-Imp inh | Runt-SMMHC FRET | Hck Nef HTS | Runt-CBFb FRET
COCCN(CCOC)Cc1c(O)ccc2c3c(c(=O)oc12)CCC3 | -2 | 93* | 72* | 44
CCCOc1ccc(CNC(=S)Nc2ccccc2)cc1Cl | 0 | x | x | x
CC(=O)COc1ccc2c(c1C)O/C(=C\c1ccco1)C2=O | 18* | x | x | x
Cc1ccc2nc3c(cc2c1)c(NC(=O)C1CCCO1)nn3CC(C)C (stereo unspecified) | 71* | 59* | 16 | 41
N=c1c(C(=O)NCC2CCCO2)cc2c(=O)n3ccccc3nc2n1Cc1ccccc1 (stereo unspecified) | 180* | x | x | x
O=C(O)c1ccc[n+](Cc2ccc([N+](=O)[O-])cc2)c1 | 12* | x | x | x
CN1CCc2c(sc(NC(=O)c3cc(Cl)sc3Cl)c2C(N)=O)C1 | 147* | x | x | x
COc1ccc(CN2C(=O)/C(=C/c3ccc(-c4ccc(Cl)c(C(=O)O)c4)o3)SC2=S)cc1 | x | -34 | -17 | 15
CC1=Nc2ccccc2/C1=C\c1nc(-c2ccc(C(F)(F)F)cc2)oc1O | -30 | -75 | 1 | -31
CCN(CC)CCCN1C=C2C(=O)C(C)(OC(=O)CCc3ccccc3)C(=O)C=C2C=C1c1ccc(C#N)cc1 (stereo unspecified) | 0 | 51* | 18 | 36
Cc1cccn2c(=O)c3cc(C(=O)NCCc4ccccc4)c(=N)n(CCCn4ccnc4)c3nc12 | 178* | 82* | 61* | 9
CCc1c(C)c(C#N)c2nc3ccccc3n2c1NCC1CCCO1 (stereo unspecified) | 7 | 65* | 21 | 35
COC(=O)CSc1nc(N2CCOCC2)c2c(c1C#N)CC(C)(C)N(C)C2 | 18* | 56* | 1 | 19
O=C(c1cc(-c2ccco2)on1)N1CCN(C(c2ccccc2)c2ccccc2)CC1 | -8 | -6 | 0 | -4
CCCC(NC(=O)C(C)NC(=O)CO/N=C1\C=C2CCC3C4CCC(C(C)=O)[C@@]4(C)CCC3[C@@]2(C)CC1)C(=O)O (stereo partly specified) | -4 | x | x | x
CCc1ccc(N(C(=O)c2snc(C(N)=O)c2N)C(C(=O)NC2CCCC2)c2ccco2)cc1 (stereo unspecified) | 5 | x | x | x
CCOc1cc(C(c2c(C)[nH][nH]c2=O)c2c(C)[nH][nH]c2=O)cc(Br)c1OC | 0 | x | x | x
O=C(CN1C(=O)C2CC=CCC2C1=O)NC1CCCc2ccccc21 (stereo unspecified) | 2 | -2 | -2 | 1
COc1ccc(C2C(C#N)=C(N)Oc3cc(N)ccc32)cc1 (stereo unspecified) | 77* | x | x | x
CCOC(=O)c1cc(C)[nH]c(=O)c1C#N | 8 | 56* | -3 | 26
CCC1OC2(C)OC(=N)C1(C#N)C(C#N)(C#N)C2c1ccccc1 (stereo unspecified) | 33* | 67 | 17 | 22
Cc1ccc(S(=O)(=O)N2CCOCC2)cc1C(=O)NC1CCSc2ccccc21 (stereo unspecified) | 0 | x | x | x
O=C(COC(=O)CCCN1C(=O)c2cccc3cccc(c23)C1=O)Nc1cccc(Br)c1 | 5 | 3 | -1 | 1
C=CCNC(=O)c1cccc(Br)c1 | 24* | -2 | 1 | 3
CCOc1cc(C2C3=C(CCCC3=O)N(CCC(=O)O)C3=C2C(=O)CCC3)ccc1OS(=O)(=O)c1ccc(C)cc1 | 104* | x | 33 | 26
COc1ccc(NC(=O)c2nc[nH]c2C(=O)N2CCN(C(=O)OC(C)(C)C)CC2)cc1 | 25* | 0 | 30 | 0
Oc1c(C=Nc2cccc3cccnc23)sc2ccccc12 | 39* | 18 | 1 | 35
CC1(c2ccc(OC(F)F)cc2)NC(=O)N(CC(=O)Nc2cccc(S(N)(=O)=O)c2)C1=O (stereo unspecified) | 2 | 3 | 13 | 2
